According to ChEMBL document CHEMBL5036356, “Spatial Distribution and Stability of Cholinesterase Inhibitory Protoberberine Alkaloids from Papaver setiferum” (J Nat Prod, 2022):

Molecular target: Acetylcholinesterase (Homo sapiens, UniProt P22303)
Assay: Inhibition of human recombinant AChE using acetylthiocholine chloride as substrate incubated for 5 mins by DTNB reagent based Ellman's method; call rule not given here
Outline: (§1)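 Enzyme stocks (commercial eel AChE, human recombinant AChE or horse serum BChE) at 0.0075 U/mL in 100 mM potassium phosphate, pH 7.4, added to start the reaction. Acetylthiocholine chloride 1 mM and DTNB 0.5 mM final. Compounds were taken from 5 mg/mL methanol stocks and serially diluted in buffer, with methanol blanks. Rate read at 405 nm, 25 °C, for 5 min. IC50 reported as mean ± SEM of at least three repeats.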

Chain of Acetylcholinesterase (Homo sapiens, UniProt P22303) (P22303 whole entry): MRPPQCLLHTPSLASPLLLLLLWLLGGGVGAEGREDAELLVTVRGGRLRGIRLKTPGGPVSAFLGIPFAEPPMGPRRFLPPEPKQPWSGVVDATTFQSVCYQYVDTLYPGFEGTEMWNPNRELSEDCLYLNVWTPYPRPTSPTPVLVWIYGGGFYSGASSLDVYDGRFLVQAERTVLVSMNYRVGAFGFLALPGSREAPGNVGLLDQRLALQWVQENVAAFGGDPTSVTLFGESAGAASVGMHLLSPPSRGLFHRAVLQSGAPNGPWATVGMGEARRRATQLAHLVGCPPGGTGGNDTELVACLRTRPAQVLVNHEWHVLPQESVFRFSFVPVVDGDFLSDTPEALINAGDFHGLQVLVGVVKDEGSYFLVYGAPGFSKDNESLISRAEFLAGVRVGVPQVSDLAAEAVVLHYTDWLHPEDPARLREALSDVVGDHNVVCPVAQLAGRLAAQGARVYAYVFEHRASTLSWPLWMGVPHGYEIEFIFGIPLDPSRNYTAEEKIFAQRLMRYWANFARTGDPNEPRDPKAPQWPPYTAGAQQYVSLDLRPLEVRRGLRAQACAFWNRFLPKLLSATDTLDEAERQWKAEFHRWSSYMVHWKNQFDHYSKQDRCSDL

SMILES	IC50	Ki
O=[N+]([O-])CCc1ccc(O[C@@H]2O[C@H](CO[C@@H]3OC[C@@H](O)[C@H](O)[C@H]3O)[C@@H](O)[C@H](O)[C@H]2O)cc1	Not Active	Not Active
COc1cc2c3c(c1O)-c1c(cccc1OC)C[C@@H]3[N+](C)(C)CC2	Not Active	Not Active
COC1=C[C@]23CCN(C)[C@H](Cc4ccc(OC)c(O)c42)C3=CC1=O [SALUTARIDINE]	Not Active	Not Active
COc1cc(C[C@H]2c3cc(O)c(OC)cc3CC[N+]2(C)C)ccc1O	Not Active	Not Active
COc1cc2c3c(c1O)-c1c(cccc1OC)C[C@@H]3N(C)CC2	Not Active	Not Active
COc1cc2c(cc1O)[C@H](Cc1ccc(OC)c(OC)c1)[N+](C)(C)CC2	Not Active	Not Active

Molecular target: Acetylcholinesterase (Electrophorus electricus, UniProt O42275)
Assay: Inhibition of electrical eel AChE using acetylthiocholine chloride as substrate incubated for 5 mins by DTNB reagent based Ellman's method
Outline: as §1

Chain of Acetylcholinesterase (Electrophorus electricus, UniProt O42275) (O42275 whole entry): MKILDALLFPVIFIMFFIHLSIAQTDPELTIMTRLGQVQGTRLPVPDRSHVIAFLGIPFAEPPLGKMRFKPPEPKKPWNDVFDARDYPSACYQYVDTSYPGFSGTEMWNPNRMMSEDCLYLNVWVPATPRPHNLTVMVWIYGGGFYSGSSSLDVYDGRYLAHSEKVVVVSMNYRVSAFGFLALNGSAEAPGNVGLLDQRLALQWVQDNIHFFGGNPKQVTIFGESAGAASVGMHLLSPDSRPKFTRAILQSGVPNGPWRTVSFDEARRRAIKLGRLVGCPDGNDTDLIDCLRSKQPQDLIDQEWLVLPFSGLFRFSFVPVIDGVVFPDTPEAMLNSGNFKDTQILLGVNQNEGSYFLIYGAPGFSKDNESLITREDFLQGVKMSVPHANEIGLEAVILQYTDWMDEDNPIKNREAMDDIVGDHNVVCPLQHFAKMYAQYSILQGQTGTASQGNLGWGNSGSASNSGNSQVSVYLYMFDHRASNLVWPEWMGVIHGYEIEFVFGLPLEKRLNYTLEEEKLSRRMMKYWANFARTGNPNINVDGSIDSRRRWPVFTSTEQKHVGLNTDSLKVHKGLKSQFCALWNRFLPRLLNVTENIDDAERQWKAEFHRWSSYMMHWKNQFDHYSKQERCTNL

SMILES	IC50	Ki
O=[N+]([O-])CCc1ccc(O[C@@H]2O[C@H](CO[C@@H]3OC[C@@H](O)[C@H](O)[C@H]3O)[C@@H](O)[C@H](O)[C@H]2O)cc1	Not Active	Not Active
COc1cc2c3c(c1O)-c1c(cccc1OC)C[C@@H]3[N+](C)(C)CC2	Not Active	Not Active
COC1=C[C@]23CCN(C)[C@H](Cc4ccc(OC)c(O)c42)C3=CC1=O [SALUTARIDINE]	Not Active	Not Active
COc1cc(C[C@H]2c3cc(O)c(OC)cc3CC[N+]2(C)C)ccc1O	Not Active	Not Active
COc1cc2c(cc1O)[C@H](Cc1ccc(OC)c(OC)c1)[N+](C)(C)CC2	Not Active	Not Active

Molecular target: Cholinesterase (Equus caballus, UniProt P81908)
Assay: Inhibition of horse serum BChE incubated for 5 mins by DTNB reagent based Ellman's method
Outline: as §1, with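 “blanks.” for “blanks. Rate read at 405 nm, 25 °C, for 5 min.”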

Chain of Cholinesterase (P81908 whole entry): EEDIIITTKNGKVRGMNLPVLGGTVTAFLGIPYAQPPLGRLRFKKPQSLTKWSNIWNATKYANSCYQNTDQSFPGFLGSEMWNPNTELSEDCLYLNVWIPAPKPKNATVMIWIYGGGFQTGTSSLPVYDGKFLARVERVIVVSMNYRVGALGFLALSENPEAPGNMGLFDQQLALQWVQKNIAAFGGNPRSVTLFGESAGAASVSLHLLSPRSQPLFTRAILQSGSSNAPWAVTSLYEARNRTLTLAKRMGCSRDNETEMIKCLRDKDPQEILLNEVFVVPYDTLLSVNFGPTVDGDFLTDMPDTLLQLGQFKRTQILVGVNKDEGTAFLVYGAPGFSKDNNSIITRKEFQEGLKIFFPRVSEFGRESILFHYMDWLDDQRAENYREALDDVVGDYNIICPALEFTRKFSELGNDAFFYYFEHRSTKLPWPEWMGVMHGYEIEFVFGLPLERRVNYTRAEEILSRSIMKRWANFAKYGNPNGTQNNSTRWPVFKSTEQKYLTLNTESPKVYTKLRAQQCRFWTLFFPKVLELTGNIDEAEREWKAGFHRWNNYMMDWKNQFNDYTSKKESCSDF

SMILES	IC50	Ki
O=[N+]([O-])CCc1ccc(O[C@@H]2O[C@H](CO[C@@H]3OC[C@@H](O)[C@H](O)[C@H]3O)[C@@H](O)[C@H](O)[C@H]2O)cc1	Not Active	Not Active
COC1=C[C@]23CCN(C)[C@H](Cc4ccc(OC)c(O)c42)C3=CC1=O [SALUTARIDINE]		Not Active
COc1cc(C[C@H]2c3cc(O)c(OC)cc3CC[N+]2(C)C)ccc1O		Not Active
COc1cc2c(cc1O)[C@H](Cc1ccc(OC)c(OC)c1)[N+](C)(C)CC2		Not Active
